Measurements: ChEMBL document CHEMBL1126276, “Synthesis and antimalarial properties of 1-imino derivatives of 7-chloro-3-substituted-3,4-dihydro-1,9(2H,10H)-acridinediones and related structures” (J Med Chem, 1992)

How the values were obtained:
Plasmodium berghei [1] = experiment: Antimalarial activity was measured against mice (Mus musculus) infected with Plasmodium berghei by subcutaneous administration of 160 mg/kg dose; type: organism-based; design: dose 160 mg/kg, route subcutaneous; details: in vivo, sc
How it was run: (§1)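 […] in mice infected with a normal drug-sensitive P. berghei strain. Compound dissolved or suspended in sesame or peanut oil, given as a single subcutaneous dose 72 h postinfection.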

Plasmodium berghei [2] = experiment: Antimalarial activity was measured against mice (Mus musculus) infected with Plasmodium berghei by subcutaneous administration of 20 mg/kg dose; type: organism-based; design: dose 20 mg/kg, route subcutaneous; details: in vivo, sc; how it was run: as §1
Plasmodium berghei [3] = experiment: Antimalarial activity was measured against mice (Mus musculus) infected with Plasmodium berghei by subcutaneous administration of 320 mg/kg dose; type: organism-based; design: dose 320 mg/kg, route subcutaneous; details: in vivo, sc; how it was run: as §1
Plasmodium berghei [4] = experiment: Antimalarial activity was measured against mice (Mus musculus) infected with Plasmodium berghei by subcutaneous administration of 40 mg/kg dose; type: organism-based; design: dose 40 mg/kg, route subcutaneous; details: in vivo, sc; how it was run: as §1
Plasmodium berghei [5] = experiment: Antimalarial activity was measured against mice (Mus musculus) infected with Plasmodium berghei by subcutaneous administration of 640 mg/kg dose; type: organism-based; design: dose 640 mg/kg, route subcutaneous; details: in vivo, sc; how it was run: as §1
Plasmodium berghei [6] = experiment: Antimalarial activity was measured against mice (Mus musculus) infected with Plasmodium berghei by subcutaneous administration of 80 mg/kg dose; type: organism-based; design: dose 80 mg/kg, route subcutaneous; details: in vivo, sc; how it was run: as §1
Plasmodium berghei [7] = experiment: Antimalarial activity in Plasmodium berghei infected mice (Mus musculus) after 160 mg/kg subcutaneous dose; type: functional; how it was run: as §1
Plasmodium berghei [8] = experiment: (§2) Antimalarial activity in Plasmodium berghei infected mice (Mus musculus) after 20 mg/kg subcutaneous dose; type: functional; how it was run: as §1
Plasmodium berghei [9] = experiment: Antimalarial activity in Plasmodium berghei infected mice (Mus musculus) after 320 mg/kg subcutaneous dose; type: functional; how it was run: as §1
Plasmodium berghei [10] = experiment: Antimalarial activity Plasmodium berghei infected mice (Mus musculus) after 640 mg/kg subcutaneous dose; type: functional; how it was run: as §1
Plasmodium berghei [11] = experiment: (§3) Antimalarial activity in Plasmodium berghei infected mice (Mus musculus) after 80 mg/kg subcutaneous dose; type: functional; how it was run: as §1
Plasmodium berghei [12] = experiment: (§4) Antimalarial activity in Plasmodium berghei infected mice (Mus musculus) after 40 mg/kg subcutaneous dose; type: functional; how it was run: as §1
Plasmodium berghei [13] = experiment: (§5) Antimalarial activity in Plasmodium berghei infected mice (Mus musculus) after 10 mg/kg subcutaneous dose; type: functional
How it was run: (§6)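 Normal drug-sensitive P. berghei strain in mice. Compound dissolved or suspended in sesame or peanut oil, given parenterally as a single subcutaneous dose 72 h postinfection.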

Plasmodium berghei [14] = experiment: Antimalarial activity in Plasmodium berghei infected mice (Mus musculus) after subcutaneous 160 mg/kg dose; type: functional; how it was run: as §6
Plasmodium berghei [15] = experiment: as §2; type: functional; how it was run: as §6; remark: listed apart in the source
Plasmodium berghei [16] = experiment: Antimalarial activity in Plasmodium berghei infected mice (Mus musculus) after subcutaneous 320 mg/kg dose; type: functional; how it was run: as §6
Plasmodium berghei [17] = experiment: as §4; type: functional; how it was run: as §6; remark: listed apart in the source
Plasmodium berghei [18] = experiment: Antimalarial activity in Plasmodium berghei infected mice (Mus musculus) after subcutaneous 640 mg/kg dose; type: functional; how it was run: as §6
Plasmodium berghei [19] = experiment: as §3; type: functional; how it was run: as §6; remark: listed apart in the source
Plasmodium berghei [20] = experiment: as §5; type: functional; how it was run: as §1; remark: listed apart in the source
Plasmodium berghei [21] = experiment: (§7) Antimalarial activity in Plasmodium berghei infected mice (Mus musculus) after 5 mg/kg subcutaneous dose; type: functional; how it was run: as §1
Plasmodium berghei [22] = experiment: as §7; type: functional; how it was run: as §6; remark: listed apart in the source
Plasmodium berghei [23] = experiment: Antimalarial activity in Plasmodium berghei infected mice (Mus musculus) after 640 mg/kg subcutaneous dose; type: functional; how it was run: as §1

SMILES	No. of toxic deaths (Plasmodium berghei [1])	No. of toxic deaths (Plasmodium berghei [2])	No. of toxic deaths (Plasmodium berghei [4])	No. of toxic deaths (Plasmodium berghei [5])	Delta mean survival time (Plasmodium berghei [8])	Delta mean survival time (Plasmodium berghei [11])	Delta mean survival time (Plasmodium berghei [12])	No. of cured mice (Plasmodium berghei [13])	No. of cured mice (Plasmodium berghei [14])	No. of cured mice (Plasmodium berghei [15])	No. of cured mice (Plasmodium berghei [16])	No. of cured mice (Plasmodium berghei [17])	No. of cured mice (Plasmodium berghei [18])	No. of cured mice (Plasmodium berghei [19])	further results
O=C1CC(c2ccc(Cl)cc2Cl)Cc2nc3c(Cl)cccc3c(O)c21 (stereo unspecified)	2	1	1	4	0.3	5.3	1.3	–	–	–	–	–	–	–	No. of toxic deaths (Plasmodium berghei [3]): 2; No. of toxic deaths (Plasmodium berghei [6]): 1; Delta mean survival time (Plasmodium berghei [7]): 1.3; Delta mean survival time (Plasmodium berghei [9]): 4; Delta mean survival time (Plasmodium berghei [10]): 2
CN(C)CCC/N=C1\CC(c2ccc(C(F)(F)F)cc2)Cc2nc3ccccc3c(O)c21 (stereo unspecified)	5	1	5	5	5.3	–	–	–	–	–	–	–	–	–	–
CN(C)CCC/N=C1\CC(c2ccc(Cl)cc2Cl)Cc2nc3ccc(Cl)cc3c(O)c21 (stereo unspecified)	–	–	–	–	–	–	–	3	5	5	5	5	5	5	Delta mean survival time (Plasmodium berghei [20]): 13.6; Delta mean survival time (Plasmodium berghei [21]): 7.4; No. of cured mice (Plasmodium berghei [22]): 1
Oc1c2c(nc3ccc(Cl)cc13)CC(c1ccc(Cl)cc1Cl)C/C2=N\CCCN1CCCC1 (stereo unspecified)	–	–	–	–	22.9	–	–	1	5	4	5	5	5	5	–
CCCC/N=C1\CC(c2ccc(Cl)c(Cl)c2)Cc2nc3ccc(Cl)cc3c(O)c21 (stereo unspecified)	5	5	4	1	–	1.5	–	–	–	–	–	–	–	–	No. of toxic deaths (Plasmodium berghei [6]): 3; Delta mean survival time (Plasmodium berghei [9]): 1.2; Delta mean survival time (Plasmodium berghei [10]): 2.5
CN(C)CCC/N=C1\CC(c2ccc(Cl)cc2Cl)Cc2nc3cc(Cl)ccc3c(O)c21 (stereo unspecified)	–	–	–	–	2.8	12	6.3	–	4	–	5	1	3	–	No. of toxic deaths (Plasmodium berghei [23]): 2; Delta mean survival time (Plasmodium berghei [7]): 13.8
OCCN(CCO)CCC/N=C1\CC(c2ccc(Cl)cc2Cl)Cc2nc3ccc(Cl)cc3c(O)c21 (stereo unspecified)	–	–	–	–	10.9	–	10.9	1	5	4	5	4	5	5	–
